Reference: ChEMBL document CHEMBL1629645 (Antimicrob Agents Chemother, 2009)
≈ marks a conversion by molar mass, not a printed value. Calls of active or inactive are those of the source. The calls are words filed in the database; no cut-off is given here.

Legend:
Staphylococcus aureus [1] = assay: Antibacterial activity against methicillin-resistant Staphylococcus aureus ATCC 43300 infected in Albino guiena pig assessed as decrease in planktonic bacterial counts in cage fluid at 12.5 mg/kg after measured on day 10 postinfection; assay type: functional
Procedure, shortened: (§1)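 Guinea pig subcutaneous cage model infected with 2 × 10^4 CFU MRSA. Intraperitoneal dosing every 12 h for 4 days, starting day 1. Cage-fluid CFU counted on day 1, day 4 (before last dose) and day 10. Δlog10 CFU/ml is day 4 or day 10 minus day 1. Quantification limit 1,000 CFU/ml; negatives set to 3 log10. Median and IQR.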

Staphylococcus aureus [2] = assay: Antibacterial activity against methicillin-resistant Staphylococcus aureus ATCC 43300 by macrodilution method; assay type: functional
Procedure, shortened: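 Broth macrodilution MIC in Mueller-Hinton broth per CLSI. Inoculum 1 × 10^5 to 5 × 10^5 CFU/ml. Ten twofold drug dilutions, 18 h at 37°C without shaking. MIC is the lowest concentration with no visible growth. Triplicate.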

[3] = AUC (0 to 24 hrs) in cage fluid of Albino guiena pig at 12.5 mg/kg, ip; assay type: ADME, organism-based, Cavia porcellus; design: time < 24 hr, dose 12.5 mg/kg, route intraperitoneal; conditions: guinea pig
Staphylococcus aureus [4] = assay: Antibacterial activity against methicillin-resistant Staphylococcus aureus ATCC 43300 during logarithmic growth phase by macrodilution method; assay type: functional
Staphylococcus aureus [5] = assay: Antibacterial activity against methicillin-resistant Staphylococcus aureus ATCC 43300 infected in Albino guiena pig assessed as decrease in planktonic bacterial counts in cage fluid at 12.5 mg/kg measured on day 4 postinfection; assay type: functional; procedure, shortened: as §1
Staphylococcus aureus [6] = assay: Antibacterial activity against 1 x10'6 to 5 x10^6 CFU/ml methicillin-resistant Staphylococcus aureus ATCC 43300 assessed as bacterial regrowth after 24 hrs by time kill study; assay type: functional, organism-based
Procedure, shortened: (§2)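 MRSA inoculum of 1 × 10^6 to 5 × 10^6 CFU/ml in 10 ml Mueller-Hinton broth. Drug at 1× and 4× MIC; drug-free growth control. Incubated at 37°C. Aliquots plated on Mueller-Hinton agar at 0, 6 and 24 h. Quantification limit 200 CFU/ml. Mean log10 CFU/ml reduction ± SD.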

[7] = Cmin in cage fluid of Albino guiena pig at 12.5 mg/kg, ip after 12 hrs; assay type: ADME, organism-based, Cavia porcellus; design: dose 12.5 mg/kg, route intraperitoneal; conditions: guinea pig, read-out: Cmin
Staphylococcus aureus [8] = assay: Antibacterial activity against 1 x10'6 to 5 x10^6 CFU/ml methicillin-resistant Staphylococcus aureus ATCC 43300 assessed as log decrease in bacterial count at MIC after 6 hrs by time kill study; assay type: functional; procedure, shortened: as §2
[9] = Cmax in cage fluid of Albino guiena pig at 12.5 mg/kg, ip after 12 hrs; assay type: ADME, organism-based, Cavia porcellus, Interstitial fluid; design: dose 12.5 mg/kg, route intraperitoneal; conditions: guinea pig
Staphylococcus aureus [10] = assay: Antibacterial activity against methicillin-resistant Staphylococcus aureus ATCC 43300 during stationary growth phase by macrodilution method; assay type: functional
Staphylococcus aureus [11] = assay: Antibacterial activity against 1 x10'6 to 5 x10^6 CFU/ml methicillin-resistant Staphylococcus aureus ATCC 43300 assessed as percent resistant isolates at MIC after 24 hrs by time kill study; assay type: functional
[12] = Tmax in cage fluid of Albino guiena pig at 12.5 mg/kg, ip; assay type: ADME, organism-based, Cavia porcellus; design: dose 12.5 mg/kg, route intraperitoneal; conditions: guinea pig
Staphylococcus aureus [13] = assay: Antibacterial activity against methicillin-resistant Staphylococcus aureus ATCC 43300 infected in Albino guiena pig assessed as no. of culture-negative cage fluid samples at 12.5 mg/kg measured on day 10 postinfection; assay type: functional
Procedure, shortened: (§3)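 Same guinea pig cage infection and intraperitoneal 4-day, twice-daily regimen. Cage fluid cultured on day 4 and day 10. Result is the number of cage fluid samples without detectable MRSA growth over the total cages per group.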

Staphylococcus aureus [14] = assay: Antibacterial activity against methicillin-resistant Staphylococcus aureus ATCC 43300 infected in Albino guiena pig assessed as no. of culture-negative cage fluid samples at 12.5 mg/kg measured on day 4 postinfection; assay type: functional; procedure, shortened: as §3
Staphylococcus aureus [15] = assay: Antibacterial activity against 1 x10'6 to 5 x10^6 CFU/ml methicillin-resistant Staphylococcus aureus ATCC 43300 assessed as log decrease in bacterial count at 4 times MIC after 6 hrs by time kill study; assay type: functional; procedure, shortened: as §2

Compound: CO[C@H]1/C=C/O[C@@]2(C)Oc3c(C)c(O)c4c(O)c(c(/C=N/N5CCN(C)CC5)c(O)c4c3C2=O)NC(=O)/C(C)=C\C=C\[C@H](C)[C@H](O)[C@@H](C)[C@@H](O)[C@@H](C)[C@H](OC(C)=O)[C@@H]1C [RIFAMPIN]
- log10CFU/ml (Staphylococcus aureus [1]): <3
- MIC (Staphylococcus aureus [2]): 0.01 µg/mL (≈ 0.0122 µM)
- AUC(0-t) at 24 h [3]: 4600 ng·h/mL
- MBC (Staphylococcus aureus [4]): 0.08 µg/mL (≈ 0.0972 µM)
- log10CFU/ml (Staphylococcus aureus [5]): 3.1
- Activity (Staphylococcus aureus [6]): inactive
- concentration at 12 h [7]: 100 ng/mL
- log10CFU/ml (Staphylococcus aureus [8]): 0.5
- Cmax [9]: 1000 ng/mL
- MBC (Staphylococcus aureus [10]): 2.5 µg/mL (≈ 3.04 µM)
- Activity (Staphylococcus aureus [11]): 94%
- Tmax [12]: 2.1 h
- Activity (Staphylococcus aureus [13]): 92%
- Activity (Staphylococcus aureus [14]): 50%
- log10CFU/ml (Staphylococcus aureus [15]): 0.5
